Test results taken from PMC2909360 (Molecular microbiology, 2010).
Read-outs that look alike come from different tables or passages of the source.

T1: purified human cathepsin H (Homo sapiens, UniProt P09668)
T1 sequence (P09668 98-335): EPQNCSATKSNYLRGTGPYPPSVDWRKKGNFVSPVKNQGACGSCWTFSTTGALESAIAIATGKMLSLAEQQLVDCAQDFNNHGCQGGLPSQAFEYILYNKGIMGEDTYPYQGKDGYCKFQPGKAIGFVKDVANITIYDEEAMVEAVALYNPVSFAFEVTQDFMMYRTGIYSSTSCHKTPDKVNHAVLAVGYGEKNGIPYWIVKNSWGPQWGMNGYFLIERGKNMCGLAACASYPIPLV

B1: sialoL: salivary cystatin (cysteine protease inhibitor) from the tick Ixodes scapularis, recombinant from E. coli (protein)
chain: TGVFGGYSERANHQANPEFLNLAHYATSTWSAQQPGKTHFDTVAEVVKVETQVVAGTNYRLTLKVAESTCELTSTYNKDTCLPKADAAHRTCTTVVFENLQGDKSVSPFECEAA
B2: sialoL2: salivary cystatin (cysteine protease inhibitor) from the tick Ixodes scapularis, recombinant from E. coli (protein)
chain: MELALRGGYRERSNQDDPEYLELAHYATSTWSAQQPGKTHFDTVVEVLKVETQTVAGTNYRLTLKVAESTCELTSTYNKDTCQANANAAQRTCTTVIYRNLQGEKSISSFECAAA

How the values were obtained:
[1] = biological target: T1, purified human cathepsin H; test: Inhibition of cathepsin H, fluorogenic substrate assay; type: biochemical
[2] = biological target: purified bovine cathepsin B (Bos taurus, UniProt P07688); test: Inhibition of cathepsin B, fluorogenic substrate assay; type: biochemical
Method in brief: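 Pre-incubated 10 min at room temperature with increasing inhibitor concentrations, then Z-Leu-Arg-AMC added (0.25 mM final) at 30°C. Linear hydrolysis rate read for 20 min (ex 365/em 450 nm). Triplicates, mean ± SEM. IC50 from activity loss.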

Molecule | inhibition of cathepsin H (in words) [1] | inhibition of cathepsin B (in words) [2] | inhibition of cathepsin H (in words) ([1]; listed as sialostatin L2)
B1 | no inhibition | no inhibition | 
B2 |  | no inhibition | no detectable inhibition
